Results taken from the M2OR odorant receptor database.
Residue numbers refer to the chain shown, from its start.

What was measured:
Details in all cases: stereoisomer not certain
OR2C3 [1] = tested on: T1, OR2C3
T1 sequence (whole entry): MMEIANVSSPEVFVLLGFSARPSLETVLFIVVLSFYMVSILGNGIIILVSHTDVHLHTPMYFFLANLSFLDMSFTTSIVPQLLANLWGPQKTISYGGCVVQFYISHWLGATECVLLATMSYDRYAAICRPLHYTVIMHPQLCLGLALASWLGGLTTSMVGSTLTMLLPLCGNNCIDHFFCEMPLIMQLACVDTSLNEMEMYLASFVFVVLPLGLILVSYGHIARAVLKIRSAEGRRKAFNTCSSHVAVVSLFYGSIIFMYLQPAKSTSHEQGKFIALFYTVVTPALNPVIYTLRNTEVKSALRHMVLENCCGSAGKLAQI
How it was run: (§1)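 Transient luciferase assays in mammalian cell lines were common, though methods varied by source. The values come from published papers and their supplementary material, with extra details from the original authors when needed. Responsive refers to a measured signal the original authors judged statistically different from baseline, and non-responsive (inactive) to the remainder.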

OR2C3 [2] = tested on: T2, OR2C3; remark: listed apart in the source
T2 sequence (whole entry): T1 sequence (whole entry) with A20T, V289L
How it was run: as §1

OR2D2 (Homo sapiens) = biological target: T3, OR2D2 (Homo sapiens) (UniProt Q9H210)
T3 sequence (whole entry): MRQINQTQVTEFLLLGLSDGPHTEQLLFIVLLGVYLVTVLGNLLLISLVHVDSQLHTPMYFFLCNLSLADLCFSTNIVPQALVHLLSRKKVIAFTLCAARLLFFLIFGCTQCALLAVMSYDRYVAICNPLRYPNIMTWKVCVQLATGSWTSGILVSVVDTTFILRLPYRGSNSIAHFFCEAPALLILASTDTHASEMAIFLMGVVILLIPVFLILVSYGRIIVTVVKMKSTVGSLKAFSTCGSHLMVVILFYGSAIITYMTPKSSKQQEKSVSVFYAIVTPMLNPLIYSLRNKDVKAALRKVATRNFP
How it was run: as §1

OR2D2 S148P I163T M202T = tested on: T4, OR2D2 S148P I163T M202T
T4 sequence (whole entry): T3 sequence (whole entry) with S148P, I163T, M202T
How it was run: as §1

OR2D3 (Homo sapiens) = biological target: T5, OR2D3 (Homo sapiens) (UniProt Q8NGH3)
T5 sequence (whole entry): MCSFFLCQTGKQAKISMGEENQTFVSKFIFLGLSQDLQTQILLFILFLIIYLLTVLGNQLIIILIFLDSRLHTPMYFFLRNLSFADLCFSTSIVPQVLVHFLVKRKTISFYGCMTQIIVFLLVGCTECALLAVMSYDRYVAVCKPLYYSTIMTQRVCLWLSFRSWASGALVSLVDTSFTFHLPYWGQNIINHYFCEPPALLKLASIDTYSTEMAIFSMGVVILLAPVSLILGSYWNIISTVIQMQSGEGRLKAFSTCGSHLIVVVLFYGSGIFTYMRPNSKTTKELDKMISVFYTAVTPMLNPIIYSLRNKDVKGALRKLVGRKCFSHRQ
How it was run: as §1

OR2D3 R155W = tested on: T6, OR2D3 R155W
T6 sequence (whole entry): T5 sequence (whole entry) with R155W
How it was run: as §1

OR2F1 (Homo sapiens) = biological target: T7, OR2F1 (Homo sapiens) (UniProt Q13607)
T7 sequence (whole entry): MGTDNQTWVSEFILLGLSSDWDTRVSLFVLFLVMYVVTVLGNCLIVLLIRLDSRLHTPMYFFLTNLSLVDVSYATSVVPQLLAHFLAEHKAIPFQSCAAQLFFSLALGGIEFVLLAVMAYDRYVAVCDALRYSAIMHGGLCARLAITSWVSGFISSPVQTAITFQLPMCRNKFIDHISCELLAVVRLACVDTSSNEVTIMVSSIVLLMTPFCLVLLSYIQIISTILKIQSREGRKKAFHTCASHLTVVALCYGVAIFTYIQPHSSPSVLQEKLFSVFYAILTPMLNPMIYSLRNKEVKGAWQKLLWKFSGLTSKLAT
How it was run: as §1

OR2F2 (Homo sapiens) = biological target: T8, OR2F2 (Homo sapiens) (UniProt O95006)
T8 sequence (whole entry): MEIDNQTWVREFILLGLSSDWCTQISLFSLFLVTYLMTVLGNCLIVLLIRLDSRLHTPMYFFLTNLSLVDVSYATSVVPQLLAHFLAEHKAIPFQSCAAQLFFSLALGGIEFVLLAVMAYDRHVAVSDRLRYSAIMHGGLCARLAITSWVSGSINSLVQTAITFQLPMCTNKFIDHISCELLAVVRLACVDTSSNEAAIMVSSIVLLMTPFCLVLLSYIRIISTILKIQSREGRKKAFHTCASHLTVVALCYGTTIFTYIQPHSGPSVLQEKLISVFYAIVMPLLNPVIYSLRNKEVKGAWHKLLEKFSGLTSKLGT
How it was run: as §1

OR2G2 (Homo sapiens) = biological target: T9, OR2G2 (Homo sapiens) (UniProt Q8NGZ5)
T9 sequence (whole entry): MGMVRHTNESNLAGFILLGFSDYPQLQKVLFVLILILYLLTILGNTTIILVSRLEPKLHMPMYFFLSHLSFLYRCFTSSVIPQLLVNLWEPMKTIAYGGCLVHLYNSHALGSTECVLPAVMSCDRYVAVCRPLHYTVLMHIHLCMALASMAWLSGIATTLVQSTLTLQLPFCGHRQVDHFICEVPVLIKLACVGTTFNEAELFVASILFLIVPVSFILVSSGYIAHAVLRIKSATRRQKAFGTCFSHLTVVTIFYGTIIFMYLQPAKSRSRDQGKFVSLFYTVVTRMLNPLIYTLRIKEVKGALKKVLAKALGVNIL
How it was run: as §1

OR2G2 L167P R236G = tested on: T10, OR2G2 L167P R236G
T10 sequence (whole entry): T9 sequence (whole entry) with L167P, R236G
How it was run: as §1

OR2G3 (Homo sapiens) = biological target: T11, OR2G3 (Homo sapiens) (UniProt Q8NGZ4)
T11 sequence (whole entry): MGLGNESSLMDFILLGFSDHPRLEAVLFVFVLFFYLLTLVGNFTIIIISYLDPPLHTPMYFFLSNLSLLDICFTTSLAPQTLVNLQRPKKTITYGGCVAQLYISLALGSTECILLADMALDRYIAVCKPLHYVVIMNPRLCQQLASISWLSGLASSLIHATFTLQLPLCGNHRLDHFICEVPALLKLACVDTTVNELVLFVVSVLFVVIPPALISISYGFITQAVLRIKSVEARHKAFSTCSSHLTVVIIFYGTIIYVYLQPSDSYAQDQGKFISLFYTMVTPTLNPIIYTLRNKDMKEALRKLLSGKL
How it was run: as §1

OR2G3 I289V = tested on: T12, OR2G3 I289V
T12 sequence (whole entry): T11 sequence (whole entry) with I289V
How it was run: as §1

OR2G6 (Homo sapiens) = biological target: T13, OR2G6 (Homo sapiens) (UniProt Q5TZ20)
T13 sequence (whole entry): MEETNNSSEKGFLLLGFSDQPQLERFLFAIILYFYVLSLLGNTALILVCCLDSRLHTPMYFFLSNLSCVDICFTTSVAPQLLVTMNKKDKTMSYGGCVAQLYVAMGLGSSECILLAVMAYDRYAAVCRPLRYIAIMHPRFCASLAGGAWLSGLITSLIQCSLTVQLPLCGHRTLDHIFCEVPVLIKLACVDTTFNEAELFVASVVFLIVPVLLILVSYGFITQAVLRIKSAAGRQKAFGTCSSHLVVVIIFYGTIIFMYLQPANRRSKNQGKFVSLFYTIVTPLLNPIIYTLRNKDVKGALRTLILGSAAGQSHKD
How it was run: as §1

OR2H1 (Homo sapiens) = biological target: T14, OR2H1 (Homo sapiens) (UniProt Q9GZK4)
T14 sequence (whole entry): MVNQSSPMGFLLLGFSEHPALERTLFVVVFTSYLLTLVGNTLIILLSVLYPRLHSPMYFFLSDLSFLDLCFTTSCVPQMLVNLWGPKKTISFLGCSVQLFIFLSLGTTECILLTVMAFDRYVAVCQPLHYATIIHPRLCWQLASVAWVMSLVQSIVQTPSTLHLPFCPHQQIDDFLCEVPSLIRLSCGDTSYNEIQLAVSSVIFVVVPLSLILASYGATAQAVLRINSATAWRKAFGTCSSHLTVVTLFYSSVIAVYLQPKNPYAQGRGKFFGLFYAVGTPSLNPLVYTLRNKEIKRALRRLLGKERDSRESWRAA
How it was run: as §1

OR2H2 (Homo sapiens) = biological target: T15, OR2H2 (Homo sapiens) (UniProt O95918)
T15 sequence (whole entry): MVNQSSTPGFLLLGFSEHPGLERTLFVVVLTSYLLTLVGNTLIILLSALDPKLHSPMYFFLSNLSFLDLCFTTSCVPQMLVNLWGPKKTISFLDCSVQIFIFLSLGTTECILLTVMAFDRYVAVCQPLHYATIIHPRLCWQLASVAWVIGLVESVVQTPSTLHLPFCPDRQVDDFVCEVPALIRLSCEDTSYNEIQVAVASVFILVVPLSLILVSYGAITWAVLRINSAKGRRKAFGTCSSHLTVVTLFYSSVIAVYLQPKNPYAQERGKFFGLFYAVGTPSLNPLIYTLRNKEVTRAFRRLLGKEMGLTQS
How it was run: as §1

OR2C3 (Homo sapiens) = biological target: T16, OR2C3 (Homo sapiens) (UniProt Q8N628)
T16 sequence (whole entry): T1 sequence (whole entry) with A20T, S68P, V289L
How it was run: as §1

Measured: odorant receptor agonist call;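 also: active if original authors judged signal statistically different from baseline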

CC1=C(O)C(=O)OC1C (stereo unspecified)
inactive: OR2C3 [1] | OR2C3 [2] | OR2D2 (Homo sapiens) | OR2D2 S148P I163T M202T | OR2D3 (Homo sapiens) | OR2D3 R155W | OR2F1 (Homo sapiens) | OR2F2 (Homo sapiens) | OR2G2 (Homo sapiens) | OR2G2 L167P R236G | OR2G3 (Homo sapiens) | OR2G3 I289V | OR2G6 (Homo sapiens) | OR2H1 (Homo sapiens) | OR2H2 (Homo sapiens)

Cc1ccc(C(C)C)cc1O
inactive: OR2G2 (Homo sapiens)

CC1CCCCCCCCCCCCC(=O)C1 (stereo unspecified)
inactive: OR2C3 (Homo sapiens) | OR2D2 (Homo sapiens) | OR2D3 (Homo sapiens) | OR2F1 (Homo sapiens) | OR2F2 (Homo sapiens) | OR2G2 (Homo sapiens) | OR2G3 (Homo sapiens) | OR2G6 (Homo sapiens) | OR2H1 (Homo sapiens) | OR2H2 (Homo sapiens)
